Data on four molecules can be found in ChEMBL document CHEMBL1156047, “Diastereoisomers of 2-benzyl-2, 3-dihydro-2-(1H-inden-2-yl)-1H-inden-1-ol: potential anti-inflammatory agents” (2009).

Experiment [1] has as its system Ileum. As to the kind of experiment: Muscle relaxant activity in potassium-depolarized guinea pig ileum assessed as inhibition of calcium-induced contraction at 10 uM. To be noted: Cavia porcellus. It is filed as functional. In a few lines:
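Isolated guinea-pig ileum depolarised with potassium; sustained contraction induced by calcium (2.5 mM). Test compounds at 1 × 10⁻⁵ M, with nifedipine 1 × 10⁻⁸ M as reference. Result expressed as % inhibition of the calcium contracture. Mean ± SEM, n = 6–12.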

Another experiment deals with Mus musculus. In words: Antiinflammatory activity against arachidonic acid-induced ear edema in Balb/C mouse at 300 ug/ear administered topically 1 hr before arachidonic acid challenge measured after 60 mins. It is filed as functional. In outline:
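Topical application in 100 µL acetone (compound 300 µg, indomethacin 300 µg positive control, vehicle alone) to mouse ear; oedema induced with arachidonic acid (4 mg). Ear width measured with a micrometer screw gauge before and 60 min after induction. Oedema expressed as percentage of normal by comparing left and right ear widths. n = 4–8 per group.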

Experiment [2] concerns RBL-2H3. As to the kind of experiment: Antiinflammatory activity against calcium ionophore A23187-induced beta-hexosaminidase release in rat RBL2H3 cells at 50 uM after 30 mins. It is filed as functional. To be noted: RBL-2H3, 0.5 h. In outline:
(§1)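 RBL-2H3 cells plated at 1 × 10⁵ cells/cm² in 24-well plates and allowed to adhere ≥3 h. Medium replaced with fresh medium containing calcium ionophore A23187 plus compound (0.3–50 µM range; DMSO 0.5% solvent control). Incubation 30 min, 37 °C, 5% CO₂. Supernatant β-hexosaminidase measured with p-nitrophenyl N-acetyl-glucosaminide in citrate pH 4.5 for 1 h at 37 °C, stopped with NaOH, read at 405 nm. Values are % of total (Triton X-100 lysate), spontaneous release subtracted. Triplicate.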

For experiment [3], the system named is RBL-2H3. In words: Antiinflammatory activity against calcium ionophore A23187-induced beta-hexosaminidase release from rat RBL2H3 cells at 10 uM after 30 mins. The class given is functional. Particulars: RBL-2H3, 0.5 h. In a few lines:
as §1

The test system of experiment [4] is RBL-2H3. In words: Antiinflammatory activity against calcium ionophore A23187-induced beta-hexosaminidase release from rat RBL2H3 cells after 30 mins. It is filed as functional, cell-based. In outline: as §1
Experiment [5] deals with Ileum. In words: Muscle relaxant activity in potassium-depolarized guinea pig ileum assessed as inhibition of calcium-induced contraction at 10 nM. The class given is functional. Particulars: Cavia porcellus. In a few lines:
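Isolated guinea-pig ileum, depolarised with potassium, in which calcium (2.5 mM) induced a sustained contraction. The agent was applied at 1 × 10^-8 M, and activity was expressed as percent inhibition of the calcium contracture. Values are given as mean with SEM, n = 6.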

Each structure is given as a SMILES string.

One may read the inhibition as the relative decrease from the control value, in per cent. As for `O[C@H]1c2ccccc2C[C@@]1(Cc1ccccc1)C1=Cc2ccccc2C1`, the figures for the inhibition at 10 µM with Ileum [1] and in the experiment on RBL-2H3 [3] were 36.4% and 40%, respectively. For the same molecule, the “inhibition (INH)” value in the experiment with Mus musculus is 59%. Also, the inhibition at 50 µM in the experiment with RBL-2H3 [2] was 75%. For the same molecule, the inhibition entry in the experiment with RBL-2H3 [4] was “Dose-dependent effect”.
The like results for `O[C@H]1c2ccccc2C[C@]1(Cc1ccccc1)C1=Cc2ccccc2C1` were, in that order, 18.9%, 45%, 45%, 96% and “Dose-dependent effect”.
As to `COC(=O)C1=C(C)NC(C)=C(C(=O)OC)C1c1ccccc1[N+](=O)[O-]` [NIFEDIPINE], in the experiment with Ileum [5], the inhibition at 0.01 µM is 48.1%.
Regarding `COc1ccc2c(c1)c(CC(=O)O)c(C)n2C(=O)c1ccc(Cl)cc1` [INDOMETHACIN], the “inhibition (INH)” value with Mus musculus is given as 50%.
